ChEMBL document CHEMBL3414503, “Distinct novel quinazolinone exhibits selective inhibition in MGC-803 cancer cells by dictating mutant p53 function” (Eur J Med Chem, 2015)
Activity calls are given as the source filed them. The calls are words filed in the database; no cut-off is given here.

What was measured:
A-375 = assay: Cytotoxicity against human A375 cells assessed as cell viability after 48 hrs by MTT assay; format: functional, cell-based; conditions: A-375, 48 h
Outline: (§1)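 Cells were trypsinized, seeded in 96-well plates at 2 × 10³ cells/well and grown for 24 h. Medium was then replaced with compound solutions (in DMSO, range from 0.1) for 48 h, and viability was read by MTT. Cancer lines were grown in RPMI 1640 + 10% FCS. IC50 from 3 independent experiments, each in triplicate.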

MGC-803 [1] = assay: Cytotoxicity against human MGC803 cells assessed as cell viability after 48 hrs by MTT assay; format: functional, cell-based; conditions: MGC-803, 48 h; outline: as §1
HepG2 = assay: Cytotoxicity against human HepG2 cells assessed as cell viability after 48 hrs by MTT assay; format: functional, cell-based; conditions: HepG2, 48 h; outline: as §1
NCI-H460 = assay: Cytotoxicity against human NCI-H460 cells assessed as cell viability after 48 hrs by MTT assay; format: functional, cell-based; conditions: NCI-H460, 48 h; outline: as §1
MGC-803 [2] = assay: Cell cycle arrest in human MGC803 cells assessed as accumulation at G2/M phase at 10 uM after 48 hrs by propidium iodide staining-based FACS analysis relative to control; format: functional
MGC-803 [3] = assay: Cell cycle arrest in human MGC803 cells assessed as accumulation at G2/M phase at 1 uM after 48 hrs by propidium iodide staining-based FACS analysis relative to control; format: functional
MGC-803 [4] = assay: Cell cycle arrest in human MGC803 cells assessed as accumulation at G0/G1 phase at 10 uM after 48 hrs by propidium iodide staining-based FACS analysis relative to control; format: functional
MGC-803 [5] = assay: Cell cycle arrest in human MGC803 cells assessed as accumulation at sub G1 phase at 10 uM after 48 hrs by propidium iodide staining-based FACS analysis relative to control; format: functional
MGC-803 [6] = assay: Cell cycle arrest in human MGC803 cells assessed as accumulation at S phase at 10 uM after 48 hrs by propidium iodide staining-based FACS analysis relative to control; format: functional
MGC-803 [7] = assay: Cell cycle arrest in human MGC803 cells assessed as accumulation at sub G1 phase at 1 uM after 48 hrs by propidium iodide staining-based FACS analysis relative to control; format: functional
MGC-803 [8] = assay: Cell cycle arrest in human MGC803 cells assessed as accumulation at S phase at 1 uM after 48 hrs by propidium iodide staining-based FACS analysis relative to control; format: functional
MGC-803 [9] = assay: Cell cycle arrest in human MGC803 cells assessed as accumulation at G0/G1 phase at 1 uM after 48 hrs by propidium iodide staining-based FACS analysis relative to control; format: functional
[10] = tested on: Cellular tumor antigen p53 (Homo sapiens), P04637 [UNDEFINED MUTATION]; assay: Inhibition of P53 mutant phosphorylation at s392 in human MGC803 cells at 1 to 10 uM after 24 hrs by Western blot analysis; format: cell-based; conditions: MGC-803
Sequence of Cellular tumor antigen p53 (Homo sapiens), P04637 [UNDEFINED MUTATION] (P04637 whole entry, looked up, stated change not applied): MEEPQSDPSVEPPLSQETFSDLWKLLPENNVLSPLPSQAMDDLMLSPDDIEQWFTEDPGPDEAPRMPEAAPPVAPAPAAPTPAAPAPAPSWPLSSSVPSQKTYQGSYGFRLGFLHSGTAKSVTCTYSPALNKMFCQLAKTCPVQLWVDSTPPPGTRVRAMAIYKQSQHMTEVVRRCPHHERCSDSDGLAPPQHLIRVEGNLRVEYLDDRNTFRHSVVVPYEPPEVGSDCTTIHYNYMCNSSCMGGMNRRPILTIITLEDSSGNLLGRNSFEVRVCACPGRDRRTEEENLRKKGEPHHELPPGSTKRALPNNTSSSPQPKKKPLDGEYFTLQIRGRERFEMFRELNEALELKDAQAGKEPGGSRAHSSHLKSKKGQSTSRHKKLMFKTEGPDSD
Outline: (§2)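 MGC-803 cells, 3 × 10⁵ per well of a 6-well plate, exposed to compound for 24 h. Cells were washed in ice-cold PBS and lysed in sample buffer, then run on SDS-PAGE and transferred to nitrocellulose. Blots were probed with primary antibodies and […] anti-rabbit IgG and developed by ECL.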

[11] = tested on: Cellular tumor antigen p53 (Homo sapiens), P04637 [UNDEFINED MUTATION]; assay: Inhibition of P53 mutant acetylation at k373 in human MGC803 cells at 1 to 10 uM after 24 hrs by Western blot analysis; format: cell-based; conditions: MGC-803; outline: as §2
MGC-803 [12] = assay: Cytotoxicity against human MGC803 cells assessed as cell viability at 1 to 10 uM after 48 hrs by MTT assay; format: functional, cell-based

| Structure (SMILES) | IC50 (A-375) [µM] | IC50 (MGC-803 [1]) [µM] | IC50 (HepG2) [µM] | IC50 (NCI-H460) [µM] | other results |
| --- | --- | --- | --- | --- | --- |
| CN(C)CCCn1c(/C=C/c2ccc(Cl)cc2Cl)nc2cc(Cl)ccc2c1=O | 12.9 | 5.75 | 8.58 | 13.3 |  |
| CN(C)CCCn1c(/C=C/c2ccc(Cl)cc2Cl)nc2ccccc2c1=O | 7.15 | 3.89 | 4.2 | 5.86 | Activity (MGC-803 [2]): 12.83%; Activity (MGC-803 [3]): 11.4%; Activity (MGC-803 [4]): 34.55%; Activity (MGC-803 [5]): 31.98%; Activity (MGC-803 [6]): 20.64%; Activity (MGC-803 [7]): 5.09%; Activity (MGC-803 [8]): 29.35%; Activity (MGC-803 [9]): 54.16% |
| COc1ccc(/C=C/c2nc3ccccc3c(=O)n2CCN(C)C)cc1OC | > 20 | > 20 | > 20 | > 20 |  |
| COc1cc2nc(/C=C/c3ccc(F)cc3)n(CCCN(C)C)c(=O)c2cc1OC |  | > 20 | > 20 | > 20 | inhibition [10]: inactive; inhibition [11]: inactive; Activity (MGC-803 [12]): inactive |
| CN(C)CCCn1c(/C=C/c2ccc(Cl)cc2)nc2ccccc2c1=O | > 20 | > 20 | > 20 | > 20 |  |
| COc1cc2nc(/C=C/c3ccccc3Br)n(CCCN(C)C)c(=O)c2cc1OC | > 20 |  |  |  |  |
| CCCCn1c(/C=C/c2ccc(Cl)cc2)nc2ccccc2c1=O | > 20 | > 20 | > 20 | > 20 |  |
| CN(C)CCn1c(/C=C/c2ccc(F)cc2)nc2ccccc2c1=O | > 20 | > 20 | > 20 | > 20 |  |
| CN(C)CCn1c(/C=C/c2ccccc2Br)nc2ccccc2c1=O | > 20 | > 20 | > 20 | > 20 |  |
| CN(C)CCn1c(/C=C/c2cccc([N+](=O)[O-])c2)nc2ccccc2c1=O | > 20 | > 20 | > 20 | > 20 |  |
| CN(C)CCCn1c(/C=C/c2ccccc2Br)nc2cc(Cl)ccc2c1=O | 13.1 | 12.6 | 8.1 | 7.49 |  |
| CCCCn1c(/C=C/c2ccc(Cl)cc2Cl)nc2ccccc2c1=O | > 20 | > 20 | > 20 | > 20 |  |
| CCCCn1c(/C=C/c2cccc([N+](=O)[O-])c2)nc2ccccc2c1=O | > 20 | > 20 | > 20 | > 20 |  |
| CN(C)CCn1c(/C=C/c2cccc(O)c2)nc2ccccc2c1=O | > 20 | > 20 | > 20 | > 20 |  |
| CCCCn1c(/C=C/c2ccccc2Br)nc2ccccc2c1=O | > 20 | > 20 | > 20 | > 20 |  |
| COc1cc2nc(/C=C/c3cccc(O)c3)n(CCCN(C)C)c(=O)c2cc1OC | > 20 |  |  |  |  |
| CN(C)CCCn1c(/C=C/c2ccc3c(c2)OCO3)nc2cc(Cl)ccc2c1=O | > 20 | > 20 | > 20 | > 20 |  |
| COc1cc2nc(/C=C/c3ccc(Cl)cc3Cl)n(CCCN(C)C)c(=O)c2cc1OC | 12.7 | 5.92 | 6.45 | 6.37 |  |
| COc1ccc(/C=C/c2nc3cc(OC)c(OC)cc3c(=O)n2CCCN(C)C)cc1OC | > 20 |  |  |  |  |
| CN(C)CCCn1c(/C=C/c2ccccc2Br)nc2ccccc2c1=O | 8.41 | 14.6 | 5.06 | 6.54 |  |

| Structure (SMILES) | IC50 (A-375) [µM] | IC50 (MGC-803 [1]) [µM] | IC50 (HepG2) [µM] | IC50 (NCI-H460) [µM] | other results |
| --- | --- | --- | --- | --- | --- |
| COc1cc2nc(/C=C/c3cccc([N+](=O)[O-])c3)n(CCCN(C)C)c(=O)c2cc1OC | > 20 |  |  |  |  |
| CN(C)CCCn1c(/C=C/c2cccc([N+](=O)[O-])c2)nc2cc(Cl)ccc2c1=O | 14 | 4.14 | 6.13 | 5.83 |  |
| CN(C)CCCn1c(/C=C/c2ccc(F)cc2)nc2ccccc2c1=O | > 20 | > 20 | > 20 | > 20 |  |
| CN(C)CCCn1c(/C=C/c2ccc(Cl)cc2)nc2cc(Cl)ccc2c1=O | 14.1 | 6.88 | 6.43 | 7.72 |  |
| CN(C)CCn1c(/C=C/c2ccc3c(c2)OCO3)nc2ccccc2c1=O | > 20 | > 20 | > 20 | > 20 |  |
| CN(C)CCCn1c(/C=C/c2cccc(O)c2)nc2cc(Cl)ccc2c1=O | > 20 | > 20 | > 20 | 10.5 |  |
| CCCCn1c(/C=C/c2ccc(F)cc2)nc2ccccc2c1=O | > 20 | > 20 | > 20 | > 20 |  |
| CN(C)CCCn1c(/C=C/c2cccc(O)c2)nc2ccccc2c1=O | > 20 | > 20 | 6.1 | > 20 |  |
| COc1cc2nc(/C=C/c3ccc([N+](=O)[O-])cc3)n(CCCN(C)C)c(=O)c2cc1OC | > 20 |  |  |  |  |
| CN(C)CCn1c(/C=C/c2ccc([N+](=O)[O-])cc2)nc2ccccc2c1=O | > 20 | > 20 | > 20 | > 20 |  |
| CN(C)CCn1c(/C=C/c2ccc(Cl)cc2Cl)nc2ccccc2c1=O | > 20 | > 20 | > 20 | > 20 |  |
| CN(C)CCn1c(/C=C/c2ccc(Cl)cc2)nc2ccccc2c1=O | > 20 | > 20 | > 20 | > 20 |  |
| CCCCn1c(/C=C/c2ccc([N+](=O)[O-])cc2)nc2ccccc2c1=O | > 20 | > 20 | > 20 | > 20 |  |
| CCCCn1c(/C=C/c2cccc(O)c2)nc2ccccc2c1=O | > 20 | > 20 | > 20 | > 20 |  |
| COc1cc2nc(/C=C/c3ccc4c(c3)OCO4)n(CCCN(C)C)c(=O)c2cc1OC | > 20 |  |  |  |  |
| CN(C)CCCn1c(/C=C/c2ccc([N+](=O)[O-])cc2)nc2cc(Cl)ccc2c1=O | 10.3 | 8.28 | 7.41 | 5.55 |  |
| CCCCn1c(/C=C/c2ccc(OC)c(OC)c2)nc2ccccc2c1=O | > 20 | > 20 | > 20 | > 20 |  |
| CN(C)CCCn1c(/C=C/c2ccc(F)cc2)nc2cc(Cl)ccc2c1=O | > 20 | > 20 | > 20 | > 20 |  |
| COc1ccc(/C=C/c2nc3cc(Cl)ccc3c(=O)n2CCCN(C)C)cc1OC | > 20 | > 20 | > 20 | > 20 |  |
| CCCCn1c(/C=C/c2ccc3c(c2)OCO3)nc2ccccc2c1=O | > 20 | > 20 | > 20 | > 20 |  |
